# Screening data from PubChem.
# In the library only some 7.1% were active in any assay of this set; here they are far more common.
# bCat KO growth = primary screen for growth suppressors in beta-catenin knockout HCT116 cells (colon tumor, human); HCT116 beta-catenin knockout viability, CellTiter-Glo, 60 h; active compounds read low; viability, % at 10 µM; 1.5% of 140,000 active; AID 818, 2007;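 active = viability at or under a set limit, the compound median less 4 SD, cut at about 6% in these data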
# Cav3 T inh = Cav3.2 calcium influx blockers – cell-based, Fluo-4 calcium fluorescence, FDSS, MLSMR library, primary screen; Cav3.2-expressing cells; active compounds read low; AID 449739, 2010; 4% of 100,000 active; B-score at 10 µM;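 active = single-dose well whose peak fluorescence ratio is a statistical outlier from its plate by either plate-standardised score or position-corrected B-score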
# H69AR growth 86K = proliferation blockers of H69AR lung cancer cells, primary screen, cell-based, human, 86K library; 6% of 85,000 active; AID 598, 2007; H69AR lung tumor viability, ATP luminescence, 72 h; active compounds read low; viability, % at 10 µM;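 active = viability at or below 40%; inactive = viability above 40%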;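 also: multidrug resistant small cell line overexpressing MRP-1 efflux transporter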
# HUVEC prolif 384 = inhibitors of HUVEC proliferation, primary screen, cell-based, 384-well. viability, % at 10 µM (by protocol). CellTiter-Glo luminescence, 72 h; active compounds read low. 1.1% of 86,000 active. AID 648, 2007;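 active = viability at or below 30%; inactive = viability above 30%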
# HCT116 PTEN-null = growth suppression of PTEN-null HCT116, primary screen, cell-based, CellTiter-Glo; HCT116 PTEN-null viability, 60 h; active compounds read low; viability, % at 10 µM; 1.2% of 140,000 active;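 active = viability at or below a set limit, 4 SD under the median of all tested compounds, cut at about 3.7% in these data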;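 also: PTEN knockout HCT116 line with beta catenin targeted HCT116 as companion control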
# Fibroblast inh = antiproliferative effect on LL 47 fibroblasts – human, LL 47 cells, CellTiter-Glo luminescence, primary screen | AID 719, 2007 | 1.1% of 85,000 active | viability, % at 10 µM | LL 47 human lung fibroblast viability, ATP luminescence; active compounds read low;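 active = viability at or below 50% in the single dose screen; inactive = viability above 50%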;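 also: compound exposure lasted 72 h before the ATP readout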
#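 Material: human LL 47 lung fibroblast cells; quantity: 1,150 cells/well; medium: IMEM plus 15% FBS; doses: 0.1% DMSO in all compound wells; timing: overnight attachment after seeding, then 72 h compound exposure at 37 °C; detection: CellTiter-Glo luminescence; measure: % viability of median cell-only signal; controls: cell-only wells, no compound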
# Hits are given with their value; i = inactive; nt = not tested or not shown.
SMILES,bCat KO growth,Cav3 T inh,H69AR growth 86K,HUVEC prolif 384,HCT116 PTEN-null,Fibroblast inh
O=S1(=O)CC2N=C(N(Cc3c(F)cccc3Cl)c3ccccc3F)SC2C1 (stereo not drawn),i,nt,nt,nt,i,nt
COc1ccc(-c2c(-c3ccc(OCC(=O)NN)cc3O)n[nH]c2C(F)(F)F)cc1,i,nt,nt,nt,i,nt
Cc1cccc(NC(=O)c2ccc([N+](=O)[O-])o2)n1,3.3,i,nt,nt,2.5,nt
O=C(CN1CCN(S(=O)(=O)c2ccccc2)CC1)Nc1ccc2c(c1)OCO2,i,i,i,i,i,i
O=C(c1ccc(C#CC2(O)CCCCC2)cc1)N1CCN(Cc2ccccc2)CC1,i,-6.1,i,i,i,i
CCCN(CC(=O)Nc1cc(Cl)ccc1Cl)C(=O)/C=C/c1ccco1,i,nt,nt,nt,i,nt
Cc1ccc(OCCn2c(C3CC(=O)N(Cc4ccccc4)C3)nc3ccccc32)cc1 (stereo not drawn),i,-7.3,i,i,i,i
CCNC(=O)COC(=O)c1csc2c1CCCC2,i,nt,nt,nt,i,nt
COc1ccccc1NC(=O)C1C2C=CC(O2)C1C(=O)O (stereo not drawn),i,i,i,i,i,50
COc1ccc(-c2cc(C(F)(F)F)nc(SCC(=O)Nc3sc4c(c3C#N)CCC4)n2)cc1,i,i,nt,nt,i,nt
NC(=O)C1(N2CCCCC2)CCN(Cc2ccc(F)cc2)CC1,i,-4.15,i,i,i,i
COc1ccc(NC(C)C(=O)Nc2ccc(C#N)cc2)cc1Cl (stereo not drawn),i,i,nt,nt,i,nt
CCc1ccc(S(=O)(=O)NCc2csc(-c3ccccc3)n2)s1,i,-3.2,i,i,i,i
O=C(NCC(c1cccs1)N1CCOCC1)c1ccc(Br)o1 (stereo not drawn),i,i,23,i,i,i
COc1cc2c3nnc(-c4ccc(F)cc4)c-3cn(Cc3cccc(C)c3)c2cc1OC,i,-3.6,1.1,2.3,i,3.2
CCOC(=O)[C@@H]1[C@H]2COc3ccccc3[C@@H]2N2C(=O)N(c3cccc(F)c3)C(=O)[C@]12C,nt,i,nt,nt,nt,nt
CCN(CC)S(=O)(=O)c1cccc(-c2nnc(SCCOc3ccc(Cl)cc3)o2)c1,i,-7.9,i,i,i,i
c1ccc(/N=C2\N=C(Nc3ccccn3)c3ccccc32)nc1,nt,nt,1.0,2.4,nt,i
O=S(=O)(c1ccc(Cl)cc1)c1snnc1-c1ccccc1,2.8,i,1.9,7.5,1.8,6.5
Cn1c(Sc2ccc(C(F)(F)F)cc2[N+](=O)[O-])nnc1-c1ccccc1,i,i,nt,nt,i,nt
O=C(O)/C(=C/c1ccco1)NC(=O)c1ccccc1,i,nt,nt,nt,i,nt
O=C(c1ccc(Cn2c(=O)[nH]c3ccccc3c2=O)cc1)N1CCN(c2ccc(Cl)cc2)CC1,i,i,36,i,i,i
C=CCNc1ncnc2c1ncn2C1OC(CO)C(O)C1O (stereo not drawn),i,i,31,i,i,40
COC(=O)[C@@H]1C[C@@]2(O)[C@@H](O)[C@@H](O)[C@@H](O)C[C@H]2N1CC(c1ccccc1)c1ccccc1,nt,i,nt,nt,nt,nt
CCOC(=O)CSC1=C(C#N)C(c2ccc(C)o2)CC(=O)N1 (stereo not drawn),i,i,i,i,i,49
SMILES,bCat KO growth,Cav3 T inh,H69AR growth 86K,HUVEC prolif 384,HCT116 PTEN-null,Fibroblast inh
Cc1ccc(C(=O)Nc2ccc(S(=O)(=O)N3CCc4ccccc4C3)cc2)o1,i,i,i,i,i,i
O=c1ccc(Cl)cn1Cc1ccccc1F,i,i,i,i,i,i
O=C1c2[nH]nc(-c3ccccc3O)c2C(c2cccc(Cl)c2)N1CC1CCCO1 (stereo not drawn),i,nt,21,i,i,i
O=C(COc1ccc(Cl)cc1Cl)Nc1ccccn1,i,i,i,i,i,48
CN(C)c1ccc(-c2nnn(CC(=O)Nc3ccccc3N3CCOCC3)n2)cc1,i,nt,i,i,i,i
COc1cc(/C=C(\C#N)C(=O)NC2CCCCC2C)ccc1OS(=O)(=O)c1ccc(C)cc1 (stereo not drawn),0.8,nt,nt,nt,1.0,nt
COc1ccccc1CNC(=O)c1cc2c(=O)n(C)c3ccccc3c2n1C,nt,nt,26,i,nt,i
CC(C)N1CCc2c(sc(NC(=S)NC(=O)c3ccccc3)c2C#N)C1,i,nt,nt,nt,i,nt
O=C(/C=C/c1ccccc1)c1ccccn1,5.7,i,nt,nt,i,nt
CCC(=O)N1CCN(c2ccccc2NC(=O)COc2cc(C)ccc2C(C)C)CC1,i,-7.1,36,i,i,i
Cc1cc(NC(=O)c2ccccc2F)n(-c2nc3ccccc3[nH]2)n1,i,i,i,i,i,i
O=C(Nc1ccc(OC(F)F)c(Cl)c1)Nc1ccc2c(c1)OCO2,i,i,i,i,i,i
CCc1ccccc1NC(=O)CN(C)C(=O)CSc1nc2cc(Cl)ccc2s1,i,nt,nt,nt,i,nt
CCSc1nnc(NC(=O)c2cccc(OCc3c(C)noc3C)c2)s1,i,i,i,i,i,i
O=C(Nc1nc2ccccc2s1)c1cc2c(s1)-c1ccccc1OC2,i,i,18,i,i,30
CCCCOc1ccc(C(=O)C(CN2CCOCC2)c2ccccc2)cc1 (stereo not drawn),1.9,i,1.0,2.3,2.0,i
COc1ccc(S(=O)(=O)Cc2ccc(C(=O)N3CCN(c4cccc(C)c4)C(C)C3)o2)cc1 (stereo not drawn),i,i,25,i,i,i
OC(COCc1ccc(Cl)cc1)CN1CCN(c2ccccn2)CC1 (stereo not drawn),i,nt,nt,nt,i,nt
CCn1c(O)c(/C=N/N=C2CCCC2)c2ccc(C3=NNC(=O)CC3)cc21,i,i,nt,nt,i,nt
O=C(Nc1ccc([N+](=O)[O-])cc1)Nc1ccc(OC(F)F)c(Cl)c1,1.0,nt,nt,nt,1.1,nt
COc1cc(OC)c(-c2cc(C(=O)O)ccc2OC)c(OC)c1,i,nt,nt,nt,i,nt
CC(=O)Nc1nc(=S)ss1,i,i,i,i,i,i
COC(=O)c1cc(OC)c(OC)cc1NC(=O)c1oc2ccccc2c1C,nt,nt,i,i,nt,i
Cn1c(=O)n(CCc2ccccc2)c(=O)c2c1nc1n2CCCN1CCc1ccccc1,i,nt,i,3.7,i,46
COc1ccc2[nH]c(=O)c(CN(Cc3cccs3)Cc3nnnn3Cc3ccccc3)cc2c1,i,i,33,i,i,i
